Results as given in ChEMBL document CHEMBL1132632, “Conformational and quantitative structure-activity relationship study of cytotoxic 2-arylidenebenzocycloalkanones” (J Med Chem, 1999).

Experiments:
CCRF-CEM [1] = experiment: Inhibitory activity was tested against CEM cells; type: functional, cell-based; conditions: Homo sapiens
CCRF-CEM [2] = experiment: Average potency against CEM cells; type: functional, Homo sapiens
Tumor Cell line = experiment: Tested against human tumor cell lines, mean graph mid point values(MG MID) are determined.; type: functional
Summary of the method: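 Panel of about 55 human tumor cell lines from nine cancer types: leukemia, melanoma, non-small-cell lung, colon, CNS, ovarian, renal, prostate and breast. Compounds were tested from 10⁻⁴ to 10⁻⁸ M, and the 50% growth-inhibitory concentration was found for each line.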

L1210 [3] = experiment: Average potency against L1210 cells; type: functional, Mus musculus
MOLT-4 [4] = experiment: Average potency against Molt4/C8cells; type: functional, Homo sapiens
MOLT-4 [5] = experiment: Inhibitory activity was tested against Molt4/C8 cells; type: functional, cell-based; conditions: Homo sapiens
P388 [6] = experiment: Average potency against P388 cells; type: functional, Mus musculus
P388 [7] = experiment: Inhibitory activity was tested against P388 cells; type: functional, cell-based; conditions: Mus musculus
L1210 [8] = experiment: Inhibitory activity was tested against L1210 cells; type: functional, cell-based; conditions: Mus musculus

SMILES | IC50 (CCRF-CEM [1]) | IC50 (MOLT-4 [5]) | IC50 (P388 [7]) | IC50 (L1210 [8]) | AP (CCRF-CEM [2]) | MG MID (Tumor Cell line) | AP (L1210 [3]) | AP (MOLT-4 [4]) | AP (P388 [6])
O=C1CCCCC/C1=C\c1ccc(Cl)cc1 | 43.5 µM | 52.6 µM | 19.1 µM | 83 µM | 136 µM | 33.1 µM | 227 µM | 186 µM | 34.5 µM
Cc1cccc(/C=C2\CCCCCC2=O)c1 | 170 µM | 228 µM | 29.8 µM | 263 µM | 136 µM | 81.3 µM | 227 µM | 186 µM | 34.5 µM
Cc1cccc(/C=C2\Cc3ccccc3C2=O)c1 | 41.3 µM | 80.3 µM | 24.9 µM | 50.4 µM | 155 µM | – | 127 µM | 267 µM | 42.9 µM
COc1cccc(/C=C2\CCCCCC2=O)c1 | 128 µM | 170 µM | > 50 µM | 283 µM | 136 µM | 85.1 µM | 227 µM | 186 µM | 34.5 µM
Cc1ccc(/C=C2\CCCCCC2=O)cc1 | > 500 µM | > 500 µM | > 50 µM | > 500 µM | 136 µM | 83.2 µM | 227 µM | 186 µM | 34.5 µM
O=C1CCCCC/C1=C\c1cccc(Cl)c1 | 40.5 µM | 88.6 µM | 25.7 µM | 144 µM | 136 µM | 41.7 µM | 227 µM | 186 µM | 34.5 µM
O=C1CCCCC/C1=C\c1ccc(Br)cc1 | 42.8 µM | 49.4 µM | 16.8 µM | 68.4 µM | 136 µM | – | 227 µM | 186 µM | 34.5 µM
O=C1/C(=C/c2ccc([N+](=O)[O-])cc2)CCCc2ccccc21 | > 500 µM | > 500 µM | 10.9 µM | > 500 µM | 47 µM | 89.1 µM | 85.2 µM | 66 µM | 11.2 µM
O=C1/C(=C/c2cccc([N+](=O)[O-])c2)Cc2ccccc21 | 222 µM | > 500 µM | > 50 µM | 256 µM | 155 µM | 91.2 µM | 127 µM | 267 µM | 42.9 µM
COc1ccc(/C=C2\CCCCCC2=O)cc1 | 194 µM | 250 µM | > 50 µM | 306 µM | 136 µM | 100 µM | 227 µM | 186 µM | 34.5 µM
O=C1/C(=C/c2cccc(Br)c2)Cc2ccccc21 | 32.4 µM | 173 µM | 21 µM | 43.3 µM | 155 µM | 46.7 µM | 127 µM | 267 µM | 42.9 µM
O=C1CCCCC/C1=C\c1ccc([N+](=O)[O-])cc1 | 36.3 µM | 39.6 µM | 25.2 µM | 104 µM | 136 µM | 30.2 µM | 227 µM | 186 µM | 34.5 µM
O=C1CCCCC/C1=C\c1ccccc1 | 110 µM | 215 µM | > 50 µM | 261 µM | 136 µM | 91.2 µM | 227 µM | 186 µM | 34.5 µM
CN(C)c1ccc(/C=C2\CCCCCC2=O)cc1 | 45.1 µM | 57.4 µM | 18.8 µM | 79.1 µM | 136 µM | 85.1 µM | 227 µM | 186 µM | 34.5 µM
CN(C)c1ccc(/C=C2\CCCc3ccccc3C2=O)cc1 | – | – | – | – | 47 µM | 1.41 µM | 85.2 µM | 66 µM | 11.2 µM
O=C1CCCCC/C1=C\c1ccc(F)cc1 | 198 µM | 250 µM | > 50 µM | 291 µM | 136 µM | 83.2 µM | 227 µM | 186 µM | 34.5 µM

Continued, in another order:

IC50 (CCRF-CEM [1]) | IC50 (MOLT-4 [5]) | IC50 (P388 [7]) | IC50 (L1210 [8]) | SMILES | AP (CCRF-CEM [2]) | MG MID (Tumor Cell line) | AP (L1210 [3]) | AP (MOLT-4 [4]) | AP (P388 [6])
11.2 µM | 28.3 µM | 10.9 µM | 134 µM | O=C1/C(=C/c2cccc(F)c2)CCCc2ccccc21 | 47 µM | 16.2 µM | 85.2 µM | 66 µM | 11.2 µM
30.1 µM | 39.2 µM | 23.6 µM | 162 µM | O=C1CCCCC/C1=C\c1cccc([N+](=O)[O-])c1 | 136 µM | 30.2 µM | 227 µM | 186 µM | 34.5 µM
15.1 µM | 33 µM | 9.5 µM | 51.8 µM | O=C1/C(=C/c2ccc(Cl)cc2)CCCc2ccccc21 | 47 µM | 17 µM | 85.2 µM | 66 µM | 11.2 µM
8.79 µM | 21.2 µM | 16.6 µM | 158 µM | O=C1/C(=C/c2cccc(Br)c2)CCc2ccccc21 | 115 µM | 11.8 µM | 135 µM | 158 µM | 20.9 µM
15.8 µM | 34.6 µM | 19.9 µM | 54.4 µM | Cc1cccc(/C=C2\CCCc3ccccc3C2=O)c1 | 47 µM | 20 µM | 85.2 µM | 66 µM | 11.2 µM
5.3 µM | 8.01 µM | 12 µM | 254 µM | O=C1/C(=C/c2cccc([N+](=O)[O-])c2)CCc2ccccc21 | 115 µM | – | 135 µM | 158 µM | 20.9 µM
28.9 µM | 42.7 µM | 12.7 µM | 106 µM | O=C1/C(=C/c2ccccc2)CCCc2ccccc21 | 47 µM | 18.6 µM | 85.2 µM | 66 µM | 11.2 µM
9.5 µM | > 100 µM | 13.9 µM | 56.3 µM | COc1cccc(/C=C2\CCCc3ccccc3C2=O)c1 | 47 µM | 15.9 µM | 85.2 µM | 66 µM | 11.2 µM
